# MT1-MMP act inh – inhibitors of human MT1-MMP activation; HT1080 RFP-PRO-GFP cells, GFP/RFP ratio fluorescence, overnight; percent of plate control window, DMSO zero; 360,000 compounds, 0.061% hits; GFP/RFP ratio change, % at 20 µM; P50281;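 active means GFP/RFP ratio change of at least 30% with cell ATP level not reduced by more than half and red fluorescence within 50% of control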
#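 Test system: HT1080 cells expressing an RFP-PRO-GFP fluorescent reporter construct / Compound dosing: single-point 20 µM compound, 1% DMSO / Schedule: cells overnight before dosing, compound overnight, 37 °C, 5% CO2 / Evaluation: GFP/RFP fluorescence ratio / Control set: DMSO and RFP-L50D-GFP cell wells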
# Rpn11 inh – blocks the human proteasome subunit Rpn11 | O00487 | human 26S proteasome, Ub4-pepOG fluorescence polarization; 20S core pre-blocked with epoxomicin | inhibition, % at 20 µM | 360,000 compounds, 0.59% hits | AID 588493;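 active means inhibition at 20 µM, scaled to each plate's controls, above about 33%, limit read from the data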
# CSN deneddyl inh – blocks human CSN-mediated cullin deneddylation; Q92905; Purified CSN, SCF-Nedd8-OG deneddylation, fluorescence polarization; inhibition, % at 12.5 µM; 360,000 compounds, 0.38% hits; AID 651999;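 active means pattern-corrected inhibition above about 35%, with an unprinted fluorescence ratio check between 0.5 and 1.5, limit read from the data, passing the limit was not always enough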;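 further: 0% = enzyme with substrate and 100% = substrate without enzyme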
#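 Assay system: purified human Csn5 enzyme expressed in HEK293T cells; Input: 0.24 nM Csn5 enzyme, final concentration; Reagent: 10 nM SCFSkp2-Nedd8OG; Compound dosing: 12.5 µM single point; Times: reaction 90 min, room temperature; Technique: fluorescence polarization readout.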
# SUMO1-SIM PPI – SUMO1-SIM interaction modulation; P63165; SUMO1 binding to a labelled peptide, TR-FRET, 1 h; inhibition, % at 20 µM; 360,000 compounds, 0.33% hits; in the data active means inhibition above about 37%
# DNMT1 inh – DNMT1 (human) enzyme inhibition. P26358. 360,000 compounds, 0.83% hits. DNMT1 molecular beacon, Hinp1I cleavage, fluorescence. inhibition (reported as % activation of signal), % at 10 µM; in the data active means inhibition above about 50%
# Target sequence (P26358 504-1616 limits assumed): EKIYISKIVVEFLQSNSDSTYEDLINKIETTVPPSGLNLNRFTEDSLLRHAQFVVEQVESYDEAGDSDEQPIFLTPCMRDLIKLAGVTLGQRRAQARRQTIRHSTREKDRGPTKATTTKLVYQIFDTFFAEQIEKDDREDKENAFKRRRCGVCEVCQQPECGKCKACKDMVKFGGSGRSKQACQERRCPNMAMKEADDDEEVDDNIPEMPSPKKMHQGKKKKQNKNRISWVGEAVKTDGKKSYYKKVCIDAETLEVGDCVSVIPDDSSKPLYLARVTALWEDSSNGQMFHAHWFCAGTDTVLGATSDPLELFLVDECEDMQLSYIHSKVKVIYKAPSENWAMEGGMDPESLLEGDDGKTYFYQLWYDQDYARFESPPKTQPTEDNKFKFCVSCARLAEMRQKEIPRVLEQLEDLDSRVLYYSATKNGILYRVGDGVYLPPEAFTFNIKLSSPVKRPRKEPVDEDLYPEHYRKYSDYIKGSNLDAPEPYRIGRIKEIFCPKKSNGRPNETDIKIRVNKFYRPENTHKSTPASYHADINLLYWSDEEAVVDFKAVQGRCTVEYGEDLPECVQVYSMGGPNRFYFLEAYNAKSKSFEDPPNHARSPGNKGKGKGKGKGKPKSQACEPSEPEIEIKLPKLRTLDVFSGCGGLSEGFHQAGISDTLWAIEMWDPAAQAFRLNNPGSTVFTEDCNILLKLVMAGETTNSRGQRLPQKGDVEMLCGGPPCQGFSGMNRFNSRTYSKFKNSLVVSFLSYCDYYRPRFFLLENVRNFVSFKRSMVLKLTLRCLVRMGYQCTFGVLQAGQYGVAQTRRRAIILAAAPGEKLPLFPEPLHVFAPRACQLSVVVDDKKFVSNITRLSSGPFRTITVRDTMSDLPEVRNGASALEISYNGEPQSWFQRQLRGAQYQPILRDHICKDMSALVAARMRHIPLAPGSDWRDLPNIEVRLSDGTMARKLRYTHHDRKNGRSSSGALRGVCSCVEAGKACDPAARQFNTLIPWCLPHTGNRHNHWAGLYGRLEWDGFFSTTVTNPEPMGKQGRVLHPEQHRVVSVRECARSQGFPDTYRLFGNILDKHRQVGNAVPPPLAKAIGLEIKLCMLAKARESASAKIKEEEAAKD
# SKN-1 block – blocks SKN-1 activity in C. elegans; C. elegans VP596 Pgst-4::GFP/RFP ratio, acrylamide-induced, 24 h; inhibition, % at 21.8 µM; 360,000 compounds, 0.49% hits; AID 624304;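 active means interference check ratio from 0.5 to 1.5 plus GFP to RFP signal ratio inhibition reaching or exceeding a fixed threshold, cut at about 30% in these data, passing the limit was not always enough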
# * = called active by the depositor; · = not tested or not shown. This is a sample that favours compounds with a hit; in the whole collection about 2.3% have one here.
SMILES,MT1-MMP act inh,Rpn11 inh,CSN deneddyl inh,SUMO1-SIM PPI,DNMT1 inh,SKN-1 block
C=CCNC(=O)c1cc2c(=O)n3ccccc3nc2s1,1.4,-3.8,2.8,-23.5,-0.5,41.2*
CCCC1=NN2C(=N)/C(=C\c3cc(C)n(Cc4ccccc4)c3C)C(=O)N=C2S1,3.4,4.0,5.3,-1.3,1.7,3.2
CCn1c(CSc2nnc3ccccn23)nc2cc(C(=O)O)ccc21,41.8*,-12.7,6.0,-2.4,0.7,64.9
O=C(/C=C/c1ccccc1)/C=C/c1ccccc1,1.0,3.5,15.6,3.6,32.1,80.9*
c1ccc(Cn2ncc3c(N4CCN(c5ccccc5)CC4)ncnc32)cc1,-2.2,-5.2,-1.5,1.7,-1.3,-2.1
CCn1c(CC(=O)Nc2ccccc2F)nnc1SCC(=O)N1CCOCC1,-2.6,2.9,-2.7,1.5,2.3,-2.1
CC(C)OC(=O)CSc1nnnn1-c1ccc2c(c1)OCCO2,1.8,-3.7,-0.1,4.6,-3.5,45.1*
O=C1C=C(N2CCCCC2)c2ccccc2C1=O,-4.4,36.3,8.1,66.0*,88.8*,16.2
CCOC(=O)C1CCCN(C(=O)c2oc3ccccc3c2C)CC1 (stereo unspecified),2.8,2.9,0.6,2.7,-0.2,2.2
COc1ccc(/C=C2\SC(=O)N(CC(=O)Nc3ccccc3O)C2=O)cc1OC,3.3,4.0,-3.4,-6.1,-8.8,35.3*
Cc1cc2nccc(-c3ccccn3)n2n1,7.8,-1.1,-3.7,-7.3,0.1,-3.0
CCOC(=O)[C@]12CCC=C1N(Cc1cccc3ccccc13)C(=O)[C@H](CC(=O)N1CCN(C(=O)c3ccco3)CC1)C2,-3.1,·,1.1,4.7,·,8.1
O=c1c2ccccc2ncn1-c1ccc(Cl)cc1Cl,-3.2,-0.5,-1.2,3.8,3.5,35.2*
CN1CCC(N2CCN(C3CN(C4CCCC4)S(=O)(=O)C3)CC2)CC1 (stereo unspecified),2.6,-0.1,143.8*,5.9,2.7,8.9
CC1(C(=O)Nc2cccc(C#N)c2)CCN1C(=O)C1(c2ccccc2)CC1 (stereo unspecified),2.3,-4.1,-0.8,2.1,2.7,1.4
S=C(Nc1ccccc1)Nc1nc2ccccc2n1CCOc1ccc(Cl)cc1,8.7,20.6,-9.4,-2.0,-9.6,58.9*
CCCC(=O)N1CCC1(C)C(=O)NS(=O)(=O)c1ccccc1 (stereo unspecified),0.8,3.7,-11.0,-2.8,0.5,11.6
CCCSc1nc(N2CCOCC2)c2c(c1C#N)CC(C)(C)SC2,-1.7,1.5,-2.1,0.6,-2.2,38.5*
CCOC(=O)CC1(C)Oc2ccccc2N1S(=O)(=O)c1ccc(C)cc1 (stereo unspecified),4.5,·,-5.2,-3.3,·,0.7
COc1ccc(-c2cc(C(=O)Nc3c(C)nn(Cc4ccccc4)c3C)no2)cc1,9.8,6.7,4.1,1.5,-4.5,36.2*
Cc1cc(C)n2c(Nc3ccc4c(c3)OCCO4)c(CCc3ccccc3)nc2n1,-3.8,·,-2.7,3.6,·,-5.9
CCCCCC(=O)Nc1nc(C)c(-c2csc(Nc3ccc(Cl)cc3)n2)s1,13.8,15.9,4.3,7.1,9.0,29.9
CC1(C)C[C@H](O)[C@]2(CO)CC[C@]3(C)C(=CCC4[C@@]5(C)CC[C@H](O)C(C)(C)C5CC[C@]43C)[C@@H]2C1 (stereo partly specified),1.6,3.6,2.3,0.9,-20.1,6.4
CCCS(=O)(=O)NC(=O)C1(C)CCCN(C(=O)C2(c3ccc(Cl)cc3)CCCC2)C1 (stereo unspecified),·,-13.3,3.8,0.8,5.8,13.4
COc1ccc(C(C)(NC(C)=O)c2nc(-c3ccccc3OC)cs2)cc1 (stereo unspecified),-2.4,-0.1,2.7,2.9,-4.2,7.2
SMILES,MT1-MMP act inh,Rpn11 inh,CSN deneddyl inh,SUMO1-SIM PPI,DNMT1 inh,SKN-1 block
CCn1c(CSc2nnc(-c3ccncc3)n2CCOC)nc2cc(C(=O)O)ccc21,22.2,6.1,0.1,-2.2,0.9,38.2*
c1ccc(CC[C@@H]2CC[C@@H](CCc3ccccc3)N2)cc1,2.9,1.3,42.9*,25.6,-6.5,4.7
CC(C)CC[n+]1ccn(-c2nc3ccccc3nc2[N-]S(=O)(=O)c2ccccc2)c1,-3.2,5.6,-2.5,-14.5,-4.5,12.1
c1ccc(CNc2c3ccccc3nc3ccccc23)cc1,1.5,-7.9,-5.3,-22.5,67.2*,10.1
CC1(C(=O)Nc2nccs2)CCN1C(=O)CC(c1ccccc1)c1ccccc1 (stereo unspecified),-4.0,-5.8,-0.8,8.7,0.8,-7.6
CCOC(=O)c1cc2cc3ccccc3cc2[nH]1,-0.5,-14.7,-0.9,-24.4,-24.0,39.7*
c1nc(NC2CCCCC2)c2[nH]cnc2n1,-2.3,0.1,44.9*,0.9,3.0,4.5
COc1ccccc1C(=O)Nc1ccc2c(c1)nc(CCNC(=O)c1ccccc1)n2C,-1.3,6.8,5.9,2.6,-3.7,42.3*
CC(NC(=O)c1cc(COc2ccccc2)on1)c1nccs1 (stereo unspecified),-0.3,1.0,2.2,-4.6,-1.0,35.5*
COC(=O)c1cc(Br)c(=O)n(CCc2ccc(O)cc2)c1,-0.2,-2.3,3.5,1.9,-7.6,0.8
O=C(OC1CC2CC1[C@H]1CCCCN1C2=O)N1CCCCC1 (stereo partly specified),5.1,·,-4.3,3.2,·,-10.3
Nc1ccc2nc(CCc3ccccc3)[nH]c2c1,6.9,1.4,4.6,-4.0,-20.1,-9.6
CCNC(=O)C1(C)CCCN1C(=O)c1ccc(C#N)cc1 (stereo unspecified),2.0,-3.7,-0.8,-2.2,-1.4,63.3*
Cc1ccccc1NC(=O)C1C(=O)Nc2ccccc2C(=O)N1Cc1ccccc1 (stereo unspecified),1.7,·,-2.4,-2.9,·,-1.1
O=[N+]([O-])c1cc([N+](=O)[O-])c2oc(-c3ccccc3)c(Br)c2c1O,-0.9,-4.6,4.9,43.0*,-6.0,1.6
O=C(Nc1ccccc1)c1cc(C2CCCCN2C(=O)c2cccs2)on1 (stereo unspecified),-0.1,-5.5,1.0,2.3,2.2,8.4
COc1ccc(Nc2nnc(SCC(=O)/C=C3/N(C)c4ccccc4C3(C)C)s2)cc1,2.9,11.7,-1.7,0.9,-15.8,37.0*

# Compound activity: PubChem BioAssay, Sanford-Burnham Center for Chemical Genomics
